{"source": "ChEMBL document CHEMBL4689842", "about": "“EUbOPEN Chemogenomics Library wave 1” (2021)", "system": "Fibroblast", "assay": "Multiplex assay against human fibroblast", "type": "toxicity, cell-based", "summary_of_the_method": "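Phenotypes for tubulin, mitochondrial mass and membrane permeability are expressed as per cents of healthy-nucleus cells. Cells were stained live at seeding with Hoechst33342, BioTracker Green Microtubule Cytoskeleton Dye, MitoTracker Red and Annexin V Alexa Fluor 680, then imaged after compound addition on a CQ1 microscope at 37°C and 5% CO2. Machine-learning gating in CellPathfinder separated Hoechst high-intensity objects from normal cells, divided normal cells by nuclear state (healthy, pyknosed, fragmented) and divided pyknosed cells into mitotic or apoptotic.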", "key": {"[1]": {"conditions": "12 h, 1 µM, compound concentration 1 uM, replicate 1"}, "[2]": {"conditions": "12 h, 1 µM, compound concentration 1 uM, replicate 2"}, "[3]": {"conditions": "12 h, 10 µM, compound concentration 10 uM, replicate 1"}, "[4]": {"conditions": "12 h, 10 µM, compound concentration 10 uM, replicate 2"}, "[5]": {"conditions": "24 h, 1 µM, compound concentration 1 uM, replicate 1"}, "[6]": {"conditions": "24 h, 1 µM, compound concentration 1 uM, replicate 2"}, "[7]": {"conditions": "24 h, 10 µM, compound concentration 10 uM, replicate 1"}, "[8]": {"conditions": "24 h, 10 µM, compound concentration 10 uM, replicate 2"}}, "data": [{"smiles": "NC(=O)c1cccc(-c2cc(Nc3ccc(OC(F)(F)F)cc3)ncn2)c1", "values": [{"measurement": "Population Apoptotic (%)", "setting": "[1]", "value": 80, "unit": "%"}, {"measurement": "Population Fragmented Nuclei (%)", "setting": "[1]", "value": 30, "unit": "%"}, {"measurement": "Population Healthy Nuclei (%)", "setting": "[1]", "value": 53, "unit": "%"}, {"measurement": "Population Hoechst High Intensity Objects (%)", "setting": "[1]", "value": 10, "unit": "%"}, {"measurement": "Population Membrane Permeable-Phenotype (%)", "setting": "[1]", "value": 5, "unit": "%"}, {"measurement": "Population Mitochondria Different-Phenotype (%)", "setting": "[1]", "value": 6, "unit": "%"}, {"measurement": "Population Mitotic Cells (%)", "setting": "[1]", "value": 20, "unit": "%"}, {"measurement": "Population Normal (%)", "setting": "[1]", "value": 89, "unit": "%"}, {"measurement": "Population Pyknosed Nuclei (%)", "setting": "[1]", "value": 16, "unit": "%"}, {"measurement": "Population Tubulin-Different-Phenotype (%)", "setting": "[1]", "value": 5, "unit": "%"}, {"measurement": "Total Cell Count", "setting": "[1]", "value": 205}, {"measurement": "Population Apoptotic (%)", "setting": "[2]", "value": 20, "unit": "%"}, {"measurement": "Population Fragmented Nuclei (%)", "setting": "[2]", "value": 42, "unit": "%"}, {"measurement": "Population Healthy Nuclei (%)", "setting": "[2]", "value": 48, "unit": "%"}, {"measurement": "Population Hoechst High Intensity Objects (%)", "setting": "[2]", "value": 39, "unit": "%"}, {"measurement": "Population Membrane Permeable-Phenotype (%)", "setting": "[2]", "value": 11, "unit": "%"}, {"measurement": "Population Mitochondria Different-Phenotype (%)", "setting": "[2]", "value": 23, "unit": "%"}, {"measurement": "Population Mitotic Cells (%)", "setting": "[2]", "value": 80, "unit": "%"}, {"measurement": "Population Normal (%)", "setting": "[2]", "value": 60, "unit": "%"}, {"measurement": "Population Pyknosed Nuclei (%)", "setting": "[2]", "value": 9, "unit": "%"}, {"measurement": "Population Tubulin-Different-Phenotype (%)", "setting": "[2]", "value": 3, "unit": "%"}, {"measurement": "Total Cell Count", "setting": "[2]", "value": 89}, {"measurement": "Population Apoptotic (%)", "setting": "[3]", "value": 69, "unit": "%"}, {"measurement": "Population Fragmented Nuclei (%)", "setting": "[3]", "value": 20, "unit": "%"}, {"measurement": "Population Healthy Nuclei (%)", "setting": "[3]", "value": 61, "unit": "%"}, {"measurement": "Population Hoechst High Intensity Objects (%)", "setting": "[3]", "value": 7, "unit": "%"}, {"measurement": "Population Membrane Permeable-Phenotype (%)", "setting": "[3]", "value": 7, "unit": "%"}, {"measurement": "Population Mitochondria Different-Phenotype (%)", "setting": "[3]", "value": 3, "unit": "%"}, {"measurement": "Population Mitotic Cells (%)", "setting": "[3]", "value": 30, "unit": "%"}, {"measurement": "Population Normal (%)", "setting": "[3]", "value": 92, "unit": "%"}, {"measurement": "Population Pyknosed Nuclei (%)", "setting": "[3]", "value": 18, "unit": "%"}, {"measurement": "Population Tubulin-Different-Phenotype (%)", "setting": "[3]", "value": 6, "unit": "%"}, {"measurement": "Total Cell Count", "setting": "[3]", "value": 231}, {"measurement": "Population Apoptotic (%)", "setting": "[4]", "value": 60, "unit": "%"}, {"measurement": "Population Fragmented Nuclei (%)", "setting": "[4]", "value": 50, "unit": "%"}, {"measurement": "Population Healthy Nuclei (%)", "setting": "[4]", "value": 23, "unit": "%"}, {"measurement": "Population Hoechst High Intensity Objects (%)", "setting": "[4]", "value": 39, "unit": "%"}, {"measurement": "Population Membrane Permeable-Phenotype (%)", "setting": "[4]", "value": 0, "unit": "%"}, {"measurement": "Population Mitochondria Different-Phenotype (%)", "setting": "[4]", "value": 44, "unit": "%"}, {"measurement": "Population Mitotic Cells (%)", "setting": "[4]", "value": 40, "unit": "%"}, {"measurement": "Population Normal (%)", "setting": "[4]", "value": 60, "unit": "%"}, {"measurement": "Population Pyknosed Nuclei (%)", "setting": "[4]", "value": 26, "unit": "%"}, {"measurement": "Population Tubulin-Different-Phenotype (%)", "setting": "[4]", "value": 33, "unit": "%"}, {"measurement": "Total Cell Count", "setting": "[4]", "value": 63}, {"measurement": "Population Apoptotic (%)", "setting": "[5]", "value": 60, "unit": "%"}, {"measurement": "Population Fragmented Nuclei (%)", "setting": "[5]", "value": 26, "unit": "%"}, {"measurement": "Population Healthy Nuclei (%)", "setting": "[5]", "value": 59, "unit": "%"}, {"measurement": "Population Hoechst High Intensity Objects (%)", "setting": "[5]", "value": 12, "unit": "%"}, {"measurement": "Population Membrane Permeable-Phenotype (%)", "setting": "[5]", "value": 6, "unit": "%"}, {"measurement": "Population Mitochondria Different-Phenotype (%)", "setting": "[5]", "value": 7, "unit": "%"}, {"measurement": "Population Mitotic Cells (%)", "setting": "[5]", "value": 39, "unit": "%"}, {"measurement": "Population Normal (%)", "setting": "[5]", "value": 87, "unit": "%"}, {"measurement": "Population Pyknosed Nuclei (%)", "setting": "[5]", "value": 13, "unit": "%"}, {"measurement": "Population Tubulin-Different-Phenotype (%)", "setting": "[5]", "value": 11, "unit": "%"}, {"measurement": "Total Cell Count", "setting": "[5]", "value": 194}, {"measurement": "Population Apoptotic (%)", "setting": "[6]", "value": 50, "unit": "%"}, {"measurement": "Population Fragmented Nuclei (%)", "setting": "[6]", "value": 46, "unit": "%"}, {"measurement": "Population Healthy Nuclei (%)", "setting": "[6]", "value": 46, "unit": "%"}, {"measurement": "Population Hoechst High Intensity Objects (%)", "setting": "[6]", "value": 26, "unit": "%"}, {"measurement": "Population Membrane Permeable-Phenotype (%)", "setting": "[6]", "value": 12, "unit": "%"}, {"measurement": "Population Mitochondria Different-Phenotype (%)", "setting": "[6]", "value": 16, "unit": "%"}, {"measurement": "Population Mitotic Cells (%)", "setting": "[6]", "value": 50, "unit": "%"}, {"measurement": "Population Normal (%)", "setting": "[6]", "value": 73, "unit": "%"}, {"measurement": "Population Pyknosed Nuclei (%)", "setting": "[6]", "value": 6, "unit": "%"}, {"measurement": "Population Tubulin-Different-Phenotype (%)", "setting": "[6]", "value": 12, "unit": "%"}, {"measurement": "Total Cell Count", "setting": "[6]", "value": 90}, {"measurement": "Population Apoptotic (%)", "setting": "[7]", "value": 55, "unit": "%"}, {"measurement": "Population Fragmented Nuclei (%)", "setting": "[7]", "value": 26, "unit": "%"}, {"measurement": "Population Healthy Nuclei (%)", "setting": "[7]", "value": 53, "unit": "%"}, {"measurement": "Population Hoechst High Intensity Objects (%)", "setting": "[7]", "value": 5, "unit": "%"}, {"measurement": "Population Membrane Permeable-Phenotype (%)", "setting": "[7]", "value": 5, "unit": "%"}, {"measurement": "Population Mitochondria Different-Phenotype (%)", "setting": "[7]", "value": 5, "unit": "%"}, {"measurement": "Population Mitotic Cells (%)", "setting": "[7]", "value": 44, "unit": "%"}, {"measurement": "Population Normal (%)", "setting": "[7]", "value": 94, "unit": "%"}, {"measurement": "Population Pyknosed Nuclei (%)", "setting": "[7]", "value": 19, "unit": "%"}, {"measurement": "Population Tubulin-Different-Phenotype (%)", "setting": "[7]", "value": 11, "unit": "%"}, {"measurement": "Total Cell Count", "setting": "[7]", "value": 237}, {"measurement": "Population Apoptotic (%)", "setting": "[8]", "value": 40, "unit": "%"}, {"measurement": "Population Fragmented Nuclei (%)", "setting": "[8]", "value": 50, "unit": "%"}, {"measurement": "Population Healthy Nuclei (%)", "setting": "[8]", "value": 39, "unit": "%"}, {"measurement": "Population Hoechst High Intensity Objects (%)", "setting": "[8]", "value": 31, "unit": "%"}, {"measurement": "Population Membrane Permeable-Phenotype (%)", "setting": "[8]", "value": 21, "unit": "%"}, {"measurement": "Population Mitochondria Different-Phenotype (%)", "setting": "[8]", "value": 31, "unit": "%"}, {"measurement": "Population Mitotic Cells (%)", "setting": "[8]", "value": 60, "unit": "%"}, {"measurement": "Population Normal (%)", "setting": "[8]", "value": 68, "unit": "%"}, {"measurement": "Population Pyknosed Nuclei (%)", "setting": "[8]", "value": 10, "unit": "%"}, {"measurement": "Population Tubulin-Different-Phenotype (%)", "setting": "[8]", "value": 57, "unit": "%"}, {"measurement": "Total Cell Count", "setting": "[8]", "value": 70}]}]}
